Measured values taken from publication PMC6636858 (European journal of medicinal chemistry, 2019).
Read-outs that look alike come from different tables or passages of the source. Peptide text beside a SMILES is read from it. * marks the point of attachment. AMC = Cc1cc(=O)oc2cc(N*)ccc12; Cbz = O=C(OCc1ccccc1)*

Experiments:
[1] = biological target: T1, Cathepsin L (Cat L, human liver) (Homo sapiens, UniProt P07711); experiment: CatL inhibition constants / Km, fluorogenic substrate Z-Phe-Arg-AMC; assay type: biochemical
[2] = biological target: T2, Cathepsin B (CatB, human liver) (Homo sapiens, UniProt P07858); experiment: CatB inhibition constants / Km, fluorogenic substrate Z-Arg-Arg-AMC; assay type: biochemical
human CatB = human CatB (Homo sapiens, UniProt P07858); experiment: SDS-PAGE autoradiography of adduct formation with purified CatB; assay type: biochemical; conditions: E-64 10 μM or N1 20 μM
HT-29 cells = experiment: SDS-PAGE autoradiography of intracellular adducts in cell lysate; assay type: cell-based, human; conditions: E-64 10 μM or N1 20 μM
In short: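 HT-29 cells (1 × 10^6/well) incubated 4 h at 37 °C with radioconjugate (20 μCi, 0.74 MBq, in 1 mL medium), ± E-64 (10 μM as added) or N1 (20 μM as added). Cells PBS-washed and given fresh medium. At chosen times, pooled from 3 wells, trypsinized and lysed in RIPA plus protease inhibitor (15 min on ice). Cleared lysate heated in SDS sample buffer (85 °C, 2 min) and run on 16% Tris-glycine gel (110 V, 90 min).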

human CatL = human CatL (Homo sapiens, UniProt P07711); experiment: SDS-PAGE autoradiography of adduct formation with purified CatL; assay type: biochemical; conditions: E-64 10 μM or N1 20 μM
[3] = biological target: T2, Cathepsin B (CatB, human liver); conditions: read-out: Michaelis-Menten constant (Km), reported value; cited from earlier work
[4] = biological target: T1, Cathepsin L (Cat L, human liver); conditions: read-out: Michaelis-Menten constant (Km), literature value; CatL; cited from earlier work

T1 sequence (P07711 114-288 limits assumed): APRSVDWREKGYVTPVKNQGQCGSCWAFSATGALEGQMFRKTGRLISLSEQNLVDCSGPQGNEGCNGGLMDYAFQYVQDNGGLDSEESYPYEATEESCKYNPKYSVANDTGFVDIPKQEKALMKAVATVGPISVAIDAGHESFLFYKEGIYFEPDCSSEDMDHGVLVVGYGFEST
T1 sequence (P07711 292-333 limits assumed): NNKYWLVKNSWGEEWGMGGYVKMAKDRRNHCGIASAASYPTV
Sequence of human CatL (P07711 114-288 limits assumed): as the sequence (P07711 114-288 limits assumed) above
Sequence of human CatL (P07711 292-333 limits assumed): as the sequence (P07711 292-333 limits assumed) above

## 3-(((S)-1-(((S)-1-((2-azidoethyl)amino)-5-guanidino-1-oxopentan-2-yl)amino)-4-methyl-1-oxopentan-2-yl)carbamoyl)oxirane-2-carboxylic acid [1a]
[1]; CatL
  second order rate constant ki/Ki: 16000 ± 1300 M⁻¹ s⁻¹
[2]; CatB
  second order rate constant ki/Ki: 130000 ± 1900 M⁻¹ s⁻¹

## CC(C)C[C@H](NC(=O)CCC(=O)O)C(=O)N[C@@H](CCCNC(=N)N)C(=O)NCCN=[N+]=[N-] [1b, 4-(((S)-1-(((S)-1-((2-azidoethyl)amino)-5-guanidino-1-oxopentan-2-yl)amino)-4-methyl-1-oxopentan-2-yl)amino)-4-oxobutanoic acid]
[2]; over the test concentration ranges
  inhibition of CatB: No inhibition

## CC(C)C[C@H](NC(=O)[C@H]1O[C@@H]1C(=O)O)C(=O)NCCCCN=C(N)N [E-64]
Human CatB
  effect of co-incubated agent on ^177Lu-NE1a adduct formation with CatB: prevented adduct formation
HT-29 cells
  effect of co-incubated agent on ^177Lu-NE1a intracellular adduct formation: unaffected
Human CatL
  effect of co-incubated agent on ^177Lu-NE1a adduct formation with CatL: prevented adduct formation

## Cc1cc(=O)oc2cc(NC(=O)[C@H](CCCN=C(N)N)NC(=O)[C@H](CCCN=C(N)N)NC(=O)OCc3ccccc3)ccc12 [Z-Arg-Arg-AMC] (Cbz-Arg-Arg-{AMC})
[2]; read-out: Michaelis-Menten constant (Km), CatB substrate
  Km: 189 ± 2 µM
[3]
  Km: 390 ± 20 µM

## Cc1cc(=O)oc2cc(NC(=O)C(CCCN=C(N)N)NC(=O)C(Cc3ccccc3)NC(=O)OCc3ccccc3)ccc12 (stereo not drawn) [Z-Phe-Arg-AMC] (Cbz-Phe-Arg-{AMC}; configuration not given here)
[1]; read-out: Michaelis-Menten constant (Km), CatL substrate
  Km: 36 ± 3 µM
[4]
  Km: 21.5 ± 3.2 µM
